According to paper PMC4137555 (Methods in enzymology, 2011):
“And” between values parts separate entries of the source, which are not always exact repeats. Identical values can stand only once. Ends that are not written are not given here. Peptide text beside a SMILES is read from it. * marks the point of attachment. Dansyl = CN(C)c1cccc2c(S(=O)(=O)*)cccc12

T1: Tiam2 PDZ domain (Homo sapiens, UniProt Q8IVF5)
T1 sequence (Q8IVF5 890-976 limits assumed): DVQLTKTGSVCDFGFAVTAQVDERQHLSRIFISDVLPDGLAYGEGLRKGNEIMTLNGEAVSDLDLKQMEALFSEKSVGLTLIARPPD

T2: KP-4E-Sdc1 peptide
T2 chain: Dansyl-QEEYYA

B1: Tiam1 PDZ (protein)
chain: VTQSIHIEKSDTAADTYGFSLSSVEEDGIRRLYVNSVKETGLASKKGLKAGDEILEINNRAADALNSSML

How the values were obtained:
[1] = target: Tiam1 PDZ domain (wild-type) (Homo sapiens, UniProt Q13009); type: binding; details: for ΔGb (free energy of binding): calculated from the dissociation constant, error by error propagation, 25 °C; for Σ Singles: sum of the ΔΔGb of the two single-mutant peptides; for binding to the Tiam1 PDZ domain (in words): unpublished data of the authors; for ΔΔGb: ΔΔGb = ΔGb(Core) − ΔGb(peptide); for Kd: SD
In short: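 His6-tagged Tiam1 PDZ domain expressed in E. coli BL21(DE3), purified by nickel-chelate and size-exclusion chromatography, tag removed with rTEV. N-terminally dansylated peptides (2 or 5 μM) in 20 mM PO4, 50 mM NaCl, 0.5 mM EDTA, pH 6.8, at 25 °C; PDZ added in 20–30 steps. Anisotropy read at λex 340/λem 555 nm and fit hyperbolically. Triplicate titrations, mean Kd ± standard deviation.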

Model peptide = details: cited from earlier work
Tiam2 PDZ domain = target: T1, Tiam2 PDZ domain; assay: Peptide binding to the Tiam2 PDZ domain; details: unpublished data of the authors
KP-4E-Sdc1 peptide = target: T2, KP-4E-Sdc1 peptide; assay: fluorescence anisotropy

Sequence of Tiam1 PDZ domain (wild-type) (Q13009 841-930 limits assumed): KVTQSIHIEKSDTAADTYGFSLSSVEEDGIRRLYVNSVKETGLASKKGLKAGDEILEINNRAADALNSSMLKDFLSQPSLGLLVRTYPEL

Molecule	ΔGb (free energy of binding) [1] [kcal/mol]	ΔΔGb [1] [kcal/mol]	Kd [1] [µM]	also measured
TKQEEFYACOOH [Syndecan1]	-6.23 ± 0.03	-0.88 ± 0.06		Σ Singles [1]: -0.71 ± 0.11 kcal/mol; binding to the Tiam1 PDZ domain (in words) [1]: bound the Tiam1 PDZ domain
C[C@H](NC(=O)[C@H](Cc1ccc(O)cc1)NC(=O)[C@H](Cc1ccccc1)NC(=O)[C@H](CCC(=O)O)NC(=O)[C@H](CCCCN)NC(=O)[C@H](CCC(N)=O)NC(=O)[C@H](CO)NC(=O)[C@H](CO)NS(=O)(=O)c1cccc2c(N(C)C)cccc12)C(=O)O [YP−2F–Sdc1] (Dansyl-SSQKEFYA-OH)	-5.42 ± 0.07	-0.07 ± 0.08	106 ± 7	
Tiam1 PDZ (from UniProt Q13009)				Kd (Model peptide): 112 µM
C[C@H](NC(=O)[C@H](Cc1ccc(O)cc1)NC(=O)[C@H](Cc1ccc(O)cc1)NC(=O)[C@H](CCC(=O)O)NC(=O)[C@H](CCC(=O)O)NC(=O)[C@H](CCC(N)=O)NC(=O)[C@H](CO)NC(=O)[C@H](CO)NS(=O)(=O)c1cccc2c(N(C)C)cccc12)C(=O)O [KP−4E–Sdc1] (Dansyl-SSQEEYYA-OH)	-5.99 ± 0.06	-0.65 ± 0.07	40 ± 2	
NKDKEYYVCOOH [Neurexin1, reference compound]				binding to the Tiam2 PDZ domain (in words) (Tiam2 PDZ domain): bound the PDZ domain tightly
CN(C)c1cccc2c(S(=O)(=O)N[C@@H](CCC(=O)O)C(=O)N[C@@H](CC(N)=O)C(=O)N[C@@H](CCC(N)=O)C(=O)N[C@@H](CCCCN)C(=O)N[C@@H](CCC(=O)O)C(=O)N[C@@H](Cc3ccc(O)cc3)C(=O)N[C@@H](Cc3ccccc3)C(=O)N[C@@H](Cc3ccccc3)C(=O)O)cccc12 [Caspr4] (Dansyl-ENQKEYFF-OH)	-6.43 ± 0.02	-1.09 ± 0.05	19 ± 0.4	ΔΔΔGint (interaction energy, double-mutant cycle) ([1]; double-mutant cycle of evolved peptides: Core, two single mutants, double mutant): -0.51 kcal/mol and -0.51 ± 0.08 kcal/mol; Σ Singles [1]: -0.57 ± 0.09 kcal/mol; binding to the Tiam1 PDZ domain (in words) [1]: bound the Tiam1 PDZ domain; binding to the Tiam2 PDZ domain (in words) (Tiam2 PDZ domain): bound the PDZ domain tightly
C[C@H](NC(=O)[C@H](Cc1ccccc1)NC(=O)[C@H](Cc1ccc(O)cc1)NC(=O)[C@H](CCC(=O)O)NC(=O)[C@H](CCCCN)NC(=O)[C@H](CCC(N)=O)NC(=O)[C@H](CO)NC(=O)[C@H](CO)NS(=O)(=O)c1cccc2c(N(C)C)cccc12)C(=O)O [YP−1F–Caspr4] (Dansyl-SSQKEYFA-OH)	-5.75 ± 0.01	-0.40 ± 0.05	60.1 ± 0.6	
SSRKEYYACOOH [Model peptide, reference compound]	-5.38 ± 0.05			
CN(C)c1cccc2c(S(=O)(=O)N[C@@H](CO)C(=O)N[C@@H](CO)C(=O)N[C@@H](CCC(N)=O)C(=O)N[C@@H](CCCCN)C(=O)N[C@@H](CCC(=O)O)C(=O)N[C@@H](Cc3ccc(O)cc3)C(=O)N[C@@H](Cc3ccc(O)cc3)C(=O)N[C@@H](Cc3ccccc3)C(=O)O)cccc12 [AP0F–Caspr4] (Dansyl-SSQKEYYF-OH)	-5.52 ± 0.06	-0.17 ± 0.08	89 ± 5	
B1				Kd (KP-4E-Sdc1 peptide): 40 µM
